Drawing on ChEMBL document CHEMBL3400042, “Mitotic arrest of breast cancer MDA-MB-231 cells by a halogenated thieno[3,2-d]pyrimidine” (Bioorg Med Chem Lett, 2015), this text covers IC50 and Activity for two compounds.

Assay [1] has as its system MDA-MB-231. Briefly: Cytotoxicity against human MDA-MB-231 cells after 48 hrs by MTT assay. Type of assay: functional, cell-based. The settings on record: MDA-MB-231, 48 h. The procedure, abridged: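 MDA-MB-231 cells exposed to a range of compound concentrations for 48 h, then viability read by MTT. IC50 (50% cell death) obtained by non-linear regression to a sigmoidal dose-response function; mean ± SD of three independent experiments.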

For assay [2], the system named is MDA-MB-231. Briefly: Induction of cell cycle arrest in human MDA-MB-231 cells assessed as accumulation at G2/M phase at 15 uM after 48 hrs by propidium iodide staining based flow cytometry. Type of assay: functional. In a few lines: (§1)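 After 48 h of compound exposure, MDA-MB-231 cells were fixed, stained with propidium iodide and analysed by flow cytometry, with at least 3000 cells per population. Phase fractions (<G1, G1, S, G2/M, >G2) were compared with DMSO vehicle controls. Values are mean ± SD of 4 independent cell samples.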
(In general: A flow cytometer gives signals particle by particle.)

The subject of assay [3] is MDA-MB-231. The assay can be described thus: Induction of cell cycle arrest in human MDA-MB-231 cells assessed as reduction in accumulation at G1 phase at 15 uM after 48 hrs by propidium iodide staining based flow cytometry. The class given is functional. The procedure, abridged: as §1
The test system of assay [4] is MDA-MB-231. Briefly: Induction of cell cycle arrest in human MDA-MB-231 cells assessed as reduction in accumulation at S phase at 15 uM after 48 hrs by propidium iodide staining based flow cytometry. Type of assay: functional. In a few lines: as §1
Assay [5] concerns MDA-MB-231. Briefly: Induction of cell cycle arrest in human MDA-MB-231 cells assessed as < G1 DNA content at 15 uM after 48 hrs by propidium iodide staining based flow cytometry. Type of assay: functional. The procedure, abridged:
as §1

The subject of assay [6] is MDA-MB-231. Briefly: Induction of cell cycle arrest in human MDA-MB-231 cells assessed as >G2 DNA content at 15 uM after 48 hrs by propidium iodide staining based flow cytometry. Type of assay: functional. In a few lines:
as §1

Assay [7] has as its system MDA-MB-231. The assay can be described thus: Induction of cell cycle arrest in human MDA-MB-231 cells assessed as accumulation at G1 phase at 8 uM after 48 hrs by propidium iodide staining based flow cytometry. The class given is functional. The procedure, abridged: as §1
The test system of assay [8] is MDA-MB-231. Briefly: Induction of cell cycle arrest in human MDA-MB-231 cells assessed as accumulation at S phase at 8 uM after 48 hrs by propidium iodide staining based flow cytometry. Type of assay: functional. In a few lines:
as §1

For assay [9], the system named is MDA-MB-231. Briefly: Induction of cell cycle arrest in human MDA-MB-231 cells assessed as accumulation at G2/M phase at 8 uM after 48 hrs by propidium iodide staining based flow cytometry. Type of assay: functional. In a few lines:
as §1

Assay [10] deals with MDA-MB-231. The assay can be described thus: Induction of cell cycle arrest in human MDA-MB-231 cells assessed as < G1 DNA content at 8 uM after 48 hrs by propidium iodide staining based flow cytometry. The class given is functional. In a few lines:
as §1

In assay [11] the test system is MDA-MB-231. Briefly: Induction of cell cycle arrest in human MDA-MB-231 cells assessed as >G2 DNA content at 8 uM after 48 hrs by propidium iodide staining based flow cytometry. The class given is functional. In a few lines:
as §1

pIC50: −log10 of the molar value. Calls of active or inactive are those of the source. No cut-off for these calls is given here.

One may read the pIC50 as the negative decadic logarithm of the IC50, by convention in mol/L. Higher therefore signals a low IC50. Turning to `Clc1nc(Cl)c2sccc2n1`, in the assay on MDA-MB-231 [1], the negative-log IC50 (pIC50) was 5.05. In addition, the Activity in the assay with MDA-MB-231 [2] was greater than 70%. Moreover, the result in the assay with MDA-MB-231 [3] and in the assay with MDA-MB-231 [4] was Active. In addition, the outcome in the assay with MDA-MB-231 [5] and in the assay with MDA-MB-231 [6] was inactive.

`Clc1nc(Cl)c2scc(Br)c2n1` gave a pIC50 in the assay with MDA-MB-231 [1] of 5.23. The result in the assay on MDA-MB-231 [7], in the assay on MDA-MB-231 [8], with MDA-MB-231 [9], in the assay on MDA-MB-231 [10] and in the assay with MDA-MB-231 [11] was inactive.
